From paper PMC11069345 (Bioorganic chemistry, 2024)
Where two headings read alike, the source gives them in different places.

Experiments:
ABCG2 (BCRP) [1] = target: T1, ABCG2 (BCRP) (Homo sapiens, UniProt Q9UNQ0)
T1 sequence (Q9UNQ0 1-655): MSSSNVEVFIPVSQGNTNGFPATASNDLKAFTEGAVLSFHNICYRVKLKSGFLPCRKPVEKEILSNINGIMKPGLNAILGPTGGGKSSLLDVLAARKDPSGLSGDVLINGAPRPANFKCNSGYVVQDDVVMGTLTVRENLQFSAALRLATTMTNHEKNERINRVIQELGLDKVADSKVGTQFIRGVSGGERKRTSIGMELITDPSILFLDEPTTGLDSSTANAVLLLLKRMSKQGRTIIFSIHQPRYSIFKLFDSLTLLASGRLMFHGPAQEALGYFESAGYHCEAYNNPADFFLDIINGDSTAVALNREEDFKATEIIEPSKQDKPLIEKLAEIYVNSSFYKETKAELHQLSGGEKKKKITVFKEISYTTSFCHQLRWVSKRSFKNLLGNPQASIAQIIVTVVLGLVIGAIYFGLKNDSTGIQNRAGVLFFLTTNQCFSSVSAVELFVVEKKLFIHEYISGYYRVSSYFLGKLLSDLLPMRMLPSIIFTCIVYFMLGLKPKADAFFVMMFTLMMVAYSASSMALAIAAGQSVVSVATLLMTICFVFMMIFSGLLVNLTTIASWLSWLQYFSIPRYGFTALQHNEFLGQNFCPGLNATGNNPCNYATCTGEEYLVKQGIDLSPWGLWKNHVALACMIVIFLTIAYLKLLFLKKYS

ABCB1 (P-gp) [2] = target: T2, ABCB1 (P-gp) (Homo sapiens, UniProt P08183)
T2 sequence (P08183 whole entry): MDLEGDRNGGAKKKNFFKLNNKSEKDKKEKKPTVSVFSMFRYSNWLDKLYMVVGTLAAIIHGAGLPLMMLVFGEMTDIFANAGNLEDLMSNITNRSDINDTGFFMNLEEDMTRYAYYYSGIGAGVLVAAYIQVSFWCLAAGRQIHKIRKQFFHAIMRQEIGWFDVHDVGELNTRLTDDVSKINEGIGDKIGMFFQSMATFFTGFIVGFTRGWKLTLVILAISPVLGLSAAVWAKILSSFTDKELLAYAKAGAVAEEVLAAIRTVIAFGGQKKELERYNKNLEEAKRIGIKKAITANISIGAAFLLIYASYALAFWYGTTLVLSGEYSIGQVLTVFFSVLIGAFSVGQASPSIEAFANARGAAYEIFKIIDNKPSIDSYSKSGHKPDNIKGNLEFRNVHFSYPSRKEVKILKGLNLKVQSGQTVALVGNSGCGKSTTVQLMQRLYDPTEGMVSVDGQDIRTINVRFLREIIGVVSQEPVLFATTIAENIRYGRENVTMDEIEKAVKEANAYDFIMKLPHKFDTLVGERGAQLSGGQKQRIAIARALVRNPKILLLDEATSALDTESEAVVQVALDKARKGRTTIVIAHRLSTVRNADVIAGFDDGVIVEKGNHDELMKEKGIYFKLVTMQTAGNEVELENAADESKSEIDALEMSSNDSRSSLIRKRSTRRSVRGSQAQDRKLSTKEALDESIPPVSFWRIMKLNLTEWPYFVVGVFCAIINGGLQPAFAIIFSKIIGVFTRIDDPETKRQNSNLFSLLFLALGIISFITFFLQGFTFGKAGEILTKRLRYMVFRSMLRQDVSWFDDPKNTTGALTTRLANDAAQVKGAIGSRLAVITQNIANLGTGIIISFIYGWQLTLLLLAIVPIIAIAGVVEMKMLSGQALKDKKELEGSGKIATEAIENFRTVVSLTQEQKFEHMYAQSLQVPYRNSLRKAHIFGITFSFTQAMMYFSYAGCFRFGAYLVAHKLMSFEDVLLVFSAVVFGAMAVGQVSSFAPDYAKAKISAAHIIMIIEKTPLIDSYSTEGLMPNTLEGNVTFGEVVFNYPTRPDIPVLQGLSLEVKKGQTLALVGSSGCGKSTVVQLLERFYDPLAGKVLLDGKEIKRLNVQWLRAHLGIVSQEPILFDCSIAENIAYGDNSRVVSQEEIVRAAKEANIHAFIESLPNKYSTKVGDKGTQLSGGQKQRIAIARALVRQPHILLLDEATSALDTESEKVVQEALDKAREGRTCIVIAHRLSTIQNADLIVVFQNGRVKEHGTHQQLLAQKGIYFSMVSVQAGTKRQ

ABCC1 (MRP1) [3] = target: T3, ABCC1 (MRP1) (Homo sapiens, UniProt P33527)
T3 sequence (P33527 whole entry): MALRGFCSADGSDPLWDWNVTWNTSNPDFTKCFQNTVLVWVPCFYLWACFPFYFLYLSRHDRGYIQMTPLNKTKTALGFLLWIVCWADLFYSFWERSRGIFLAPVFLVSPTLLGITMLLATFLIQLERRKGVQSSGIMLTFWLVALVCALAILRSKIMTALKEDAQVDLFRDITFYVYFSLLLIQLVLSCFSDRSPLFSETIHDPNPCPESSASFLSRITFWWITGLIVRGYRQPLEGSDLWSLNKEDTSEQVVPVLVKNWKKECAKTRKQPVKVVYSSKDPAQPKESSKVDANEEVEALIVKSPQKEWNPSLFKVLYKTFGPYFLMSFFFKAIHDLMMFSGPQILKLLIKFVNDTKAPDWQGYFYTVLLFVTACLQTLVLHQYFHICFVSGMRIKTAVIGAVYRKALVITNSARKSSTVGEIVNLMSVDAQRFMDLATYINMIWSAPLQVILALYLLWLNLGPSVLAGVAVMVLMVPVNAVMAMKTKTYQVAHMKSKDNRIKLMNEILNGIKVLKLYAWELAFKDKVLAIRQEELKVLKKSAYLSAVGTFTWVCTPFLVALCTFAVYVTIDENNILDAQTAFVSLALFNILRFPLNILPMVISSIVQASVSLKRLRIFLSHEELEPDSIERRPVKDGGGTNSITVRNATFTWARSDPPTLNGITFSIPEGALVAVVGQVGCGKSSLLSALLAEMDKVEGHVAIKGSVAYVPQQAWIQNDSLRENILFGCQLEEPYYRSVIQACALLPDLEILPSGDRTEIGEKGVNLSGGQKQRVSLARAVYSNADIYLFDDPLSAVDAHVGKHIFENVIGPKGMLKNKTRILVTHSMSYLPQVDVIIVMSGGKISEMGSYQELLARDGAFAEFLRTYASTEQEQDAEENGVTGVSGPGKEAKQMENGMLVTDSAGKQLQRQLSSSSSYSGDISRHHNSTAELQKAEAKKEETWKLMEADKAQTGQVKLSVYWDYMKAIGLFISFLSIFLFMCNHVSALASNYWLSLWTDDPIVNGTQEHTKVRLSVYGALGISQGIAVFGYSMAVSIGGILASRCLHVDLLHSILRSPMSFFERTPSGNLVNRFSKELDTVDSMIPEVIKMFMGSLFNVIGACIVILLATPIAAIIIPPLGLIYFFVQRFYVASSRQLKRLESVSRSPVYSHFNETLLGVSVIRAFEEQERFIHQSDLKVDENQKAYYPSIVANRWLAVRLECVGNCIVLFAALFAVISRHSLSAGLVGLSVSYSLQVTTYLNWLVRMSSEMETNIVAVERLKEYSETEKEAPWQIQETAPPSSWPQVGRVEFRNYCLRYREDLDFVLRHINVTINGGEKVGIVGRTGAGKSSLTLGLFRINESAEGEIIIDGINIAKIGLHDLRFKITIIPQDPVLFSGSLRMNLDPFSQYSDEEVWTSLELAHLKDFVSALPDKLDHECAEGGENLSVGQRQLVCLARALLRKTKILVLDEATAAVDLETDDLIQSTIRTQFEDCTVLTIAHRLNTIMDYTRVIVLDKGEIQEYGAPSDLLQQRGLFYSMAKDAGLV

[4] = system: HEK293 and HEK293-ABCG2 cells; test: Cell viability MTT assay, 72 h; type: cell-based, human
Outline: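 Parental HEK293 and HEK293-ABCG2 cells were seeded at 1.5×10^4 cells/well, left overnight, then exposed to test compound at 0.19–100 μM for 72 h at 37 °C under 5% CO2. Medium was replaced with 0.5 mg mL−1 MTT for 4 h. Formazan was dissolved in DMSO/ethanol (1:1) and absorbance read at 570 nm.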

ABCG2 [5] = target: T4, ABCG2 (Homo sapiens, UniProt Q9UNQ0); type: biochemical
T4 sequence (Q9UNQ0 1-655): T1 sequence (Q9UNQ0 1-655)

ABCG2 mRNA expression = test: mRNA expression levels by qPCR in HEK293-ABCG2 cells; type: cell-based, human; conditions: 50 μM, 72 h
HEK293-ABCG2 cells = test: Chemosensitization assay, co-treatment with SN-38, MTT, 72 h; type: cell-based, human; conditions: co-treatment with SN-38 0.05 μM, 11 at saturating concentration, Ko143 at 0.5 μM
ABCG2 [6] = target: T4, ABCG2; conditions: cited from earlier work
[7] = cited from earlier work
ABCC1 (MRP1) [8] = target: T3, ABCC1 (MRP1); test: Transport inhibition assay: calcein-AM in BHK21-ABCC1 cells, flow cytometry; conditions: for Inhibition (% ± SD) ABCC1 (MRP1) 10 μM: 10 μM compound; for Inhibition (% ± SD) ABCC1 (MRP1) 10 μM / Inhibition (% ± SD) ABCC1 (MRP1) 50 μM: calcein-AM 0.15 μM, relative to verapamil 30 μM (100%); for Inhibition (% ± SD) ABCC1 (MRP1) 50 μM: 50 μM compound
ABCB1 (P-gp) [9] = target: T2, ABCB1 (P-gp); test: Transport inhibition assay: rhodamine 123 in NIH3T3-ABCB1 cells, flow cytometry; conditions: for Inhibition (% ± SD) ABCB1 (P-gp) 10 μM: 10 μM compound; for Inhibition (% ± SD) ABCB1 (P-gp) 10 μM / Inhibition (% ± SD) ABCB1 (P-gp) 50 μM: rhodamine 123 5 μM, relative to GF120918 0.5 μM (100%); for Inhibition (% ± SD) ABCB1 (P-gp) 50 μM: 50 μM compound
ABCG2 (BCRP) [10] = target: T1, ABCG2 (BCRP); conditions: for Inhibition (% ± SD) ABCG2 (BCRP) 10 μM: 10 μM compound; for Inhibition (% ± SD) ABCG2 (BCRP) 10 μM / Inhibition (% ± SD) ABCG2 (BCRP) 50 μM: mitoxantrone 5 μM, 30 min, relative to Ko143 0.5 μM (100%); for Inhibition (% ± SD) ABCG2 (BCRP) 50 μM: 50 μM compound
[11] = human, probe mitoxantrone (5 μM)

Structure (SMILES): C=CCc1ccc(OC)c(-c2cc(CC=C)ccc2OC)c1 [Compound 12]
- Inhibition (% ± SD) ABCG2 (BCRP) 10 μM (ABCG2 (BCRP) [1]): 5.9 ± 10.9%
- Inhibition (% ± SD) ABCG2 (BCRP) 50 μM (ABCG2 (BCRP) [1]): 32.8 ± 5.5%
- Inhibition (% ± SD) ABCB1 (P-gp) 10 μM (ABCB1 (P-gp) [2]): −1.1 ± 1.5%
- Inhibition (% ± SD) ABCB1 (P-gp) 50 μM (ABCB1 (P-gp) [2]): −0.5 ± 2.1%
- Inhibition (% ± SD) ABCC1 (MRP1) 10 μM (ABCC1 (MRP1) [3]): 2.6 ± 1.8%
- Inhibition (% ± SD) ABCC1 (MRP1) 50 μM (ABCC1 (MRP1) [3]): 9.1 ± 3.3%

Structure (SMILES): C=CCc1ccc(O)c(-c2cc(CC=C)ccc2OC)c1 [Compound 11]
- Concentration with cytotoxic effect ([4]; 0.19 – 100 μM tested, HEK293 and HEK293-ABCG2): > 100 µM
- IG50 (concentration that reduces 50% of the cell viability) ([4]; estimated): > 100 µM
- Stimulation of ABCG2 ATPase activity (ABCG2 [5]): ~ 60%
- Inhibition of ABCG2 ATPase activity (ABCG2 [5]; 50 µM): ~ 30%
- Effect on mRNA ABCG2 expression levels (ABCG2 mRNA expression): did not significantly affect the transcriptional levels of ABCG2
- Reversion of ABCG2-mediated resistance to SN-38 (cell viability) (HEK293-ABCG2 cells): completely revert the MDR phenotype mediated by ABCG2
- Extent of ABCG2 inhibition (partial or complete inhibitor) (ABCG2 (BCRP) [1]): complete ABCG2 inhibitor
- IC50 (ABCG2 (BCRP) [1]): 9.5 µM
- Inhibition (% ± SD) ABCG2 (BCRP) 10 μM (ABCG2 (BCRP) [1]): 62.0 ± 11.9%
- Type of inhibition (Lineweaver-Burk plot) (ABCG2 (BCRP) [1]): mixed type of inhibition
- Inhibition (% ± SD) ABCB1 (P-gp) 10 μM (ABCB1 (P-gp) [2]): −0.7 ± 1.2%
- Inhibition (% ± SD) ABCB1 (P-gp) 50 μM (ABCB1 (P-gp) [2]): 2.8 ± 3.8%
- Inhibition (% ± SD) ABCC1 (MRP1) 10 μM (ABCC1 (MRP1) [3]): 4.9 ± 7.0%
- Inhibition (% ± SD) ABCC1 (MRP1) 50 μM (ABCC1 (MRP1) [3]): 11.5 ± 5.8%

Structure (SMILES): C=CCc1ccc(O)c(-c2cc(CC=C)ccc2O)c1 [magnolol]
- Transport by ABCG2 (substrate) (ABCG2 [6]): substrates of ABCG2

Structure (SMILES): COc1ccc2c3c([nH]c2c1)[C@H](CC(C)C)N1C(=O)[C@H](CCC(=O)OC(C)(C)C)NC(=O)[C@@H]1C3 [Ko143, reference compound]
- Reversion of ABCG2-mediated resistance to SN-38 (cell viability) (HEK293-ABCG2 cells): same percentage of cell viability as the observed for HEK293 cells exposed to SN-38 alone
- IG50 (cytotoxicity) [7]: 18 to 34 µM

Structure (SMILES): CCCc1ccc(O)c(-c2cc(CCC)ccc2O)c1 [Compound 14]
- Inhibition (% ± SD) ABCC1 (MRP1) 10 μM (ABCC1 (MRP1) [8]): 5.6 ± 5.5%
- Inhibition (% ± SD) ABCC1 (MRP1) 50 μM (ABCC1 (MRP1) [8]): 16.0 ± 10.7%
- Inhibition (% ± SD) ABCB1 (P-gp) 10 μM (ABCB1 (P-gp) [9]): 0.5 ± 0.9%
- Inhibition (% ± SD) ABCB1 (P-gp) 50 μM (ABCB1 (P-gp) [9]): −6.4 ± 0.3%
- Inhibition (% ± SD) ABCG2 (BCRP) 10 μM (ABCG2 (BCRP) [10]): 1.8 ± 1.7%
- Inhibition (% ± SD) ABCG2 (BCRP) 50 μM (ABCG2 (BCRP) [10]): 19.5 ± 4.5%

Structure (SMILES): C=CCc1ccc(O)c(-c2ccc(O)c(CC=C)c2)c1 [honokiol]
- Transport by ABCG2 (substrate) (ABCG2 [6]): substrates of ABCG2

Structure (SMILES): CCCc1ccc(O)c(-c2cc(CCC)ccc2OC)c1 [Compound 15]
- Inhibition (% ± SD) ABCC1 (MRP1) 10 μM (ABCC1 (MRP1) [8]): 4.3 ± 3.9%
- Inhibition (% ± SD) ABCC1 (MRP1) 50 μM (ABCC1 (MRP1) [8]): 5.8 ± 4.1%
- Inhibition (% ± SD) ABCB1 (P-gp) 10 μM (ABCB1 (P-gp) [9]): 0.2 ± 0.8%
- Inhibition (% ± SD) ABCB1 (P-gp) 50 μM (ABCB1 (P-gp) [9]): 2.0 ± 1.9%
- Inhibition (% ± SD) ABCG2 (BCRP) 10 μM (ABCG2 (BCRP) [10]): 1.1 ± 5.4%
- Inhibition (% ± SD) ABCG2 (BCRP) 50 μM (ABCG2 (BCRP) [10]): 20.4 ± 1.7%

Structure (SMILES): C=CCc1ccc(OC)c(-c2cc(CC=C)cc(O)c2O)c1 [Compound 13, 5,5’-diallyl-2’-methoxy-[1,1’-biphenyl]-2,3-diol]
- inhibition at 30 min, 10 μM (ABCC1 (MRP1) [8]; probe calcein-AM (0.15 μM)): 2.9 ± 4.3%
- inhibition at 30 min, 50 μM (ABCC1 (MRP1) [8]; probe calcein-AM (0.15 μM)): 4.7 ± 6.4%
- inhibition at 30 min, 10 μM (ABCB1 (P-gp) [9]; probe rhodamine 123 (5 μM)): 1.1 ± 4.6%
- inhibition at 30 min, 50 μM (ABCB1 (P-gp) [9]; probe rhodamine 123 (5 μM)): -1.2 ± 1.8%
- inhibition at 30 min, 10 μM (ABCG2 (BCRP) [10]; [11]): 4 ± 4.4%
- inhibition at 30 min, 50 μM (ABCG2 (BCRP) [10]; [11]): 19.5 ± 4.4%
